Results taken from paper PMC5496795 (Clinical cancer research : an official journal of the …, 2017).

How the values were obtained:
[1] = test system: PC-3 tumors; experiment: Histology/IHC of PC-3 tumors; type: in vivo, athymic nude male mice
Procedure, shortened: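 PC-3 xenograft tumours were taken after treatment, fixed in 10% buffered formalin, paraffin-embedded and cut at 5 micron. Sections were stained with anti-mouse CD31 antibody for vessel density and by TUNEL for cell death. VTP was an i.v. photosensitizer (9 mg/kg) followed immediately by 10 min of 755 nm laser illumination of the tumour area.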

[2] = test system: localized prostate cancer; details: published trial data in localized prostate cancer; ref not given; cited from earlier work
[3] = test system: PC-3 xenografts; experiment: Combination therapy, tumor growth of PC-3 xenografts; type: in vivo, athymic nude male mice; details: PC-3 tumor bearing animals
Procedure, shortened: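 PC-3 cells (5 ×10⁶ in 1:1 media/Matrigel) were implanted in the shoulder of 6–8-week-old males. At about 100 mm³ the mice were randomised to four arms: sham (i.v. saline plus illumination), VTP, radiolabelled peptide (14.8 MBq retro-orbital i.v.), or both. For VTP, 4 h after the peptide, the photosensitizer (9 mg/kg, i.v. bolus, in 5% dextran) was followed immediately by 10 min of 755 nm laser to the tumour plus a 1 mm rim. Tumours were measured by caliper twice weekly to 34 days.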

[4] = test system: GRPr-expressing prostate cancer xenografts; details: in vivo; cited from earlier work

## CC[C@H]1c2cc3[n-]c(c(CC(=O)OC)c4nc(cc5[n-]c(cc(n2)[C@@H]1C)c(C(C)=O)c5C)[C@@H](C)[C@@H]4CCC(=O)[O-])c(C(=O)NCCS(=O)(=O)[O-])c3C.[H+].[H+].[Pd+2] [VTP]
[1]; 24 hours post VTP treatment, compared to control tumors
  Vessel density in PC-3 tumors (IHC anti-CD31): markedly reduced vessel density
[1]; PC-3 tumors, post VTP treatment
  TUNEL staining of tumors (cell death): stained positive
[2]
  Cases with absent evidence of cancer (local tumor ablation): 80%
[3]
  Animals remaining tumor free at 34 days post treatment: 2/12

## ^111In-DOTA-PEG4-D-Phe-Gln-Trp-Ala-Val-Gly-His-Sta-Leu-NH2 [^111In-DOTA-AR]
[4]
  Fraction of delivered radioactivity washed out at 24 hours p.i.: about 2/3
  Time of optimal tumor uptake post injection: 1 to 4 h
